# Results reported in ChEMBL document CHEMBL3580551, “Soudanones A-G: Antifungal Isochromanones from the Ascomycetous Fungus Cadophora sp. Isolated from an Iron Mine” (2015).
# Calls of active or inactive are those of the source. The calls are words filed in the database; no cut-off is given here.
# Legend:
# [1] = test system: Pseudomonas aeruginosa; assay: Antimicrobial activity against Pseudomonas aeruginosa ATCC 27853 assessed as inhibition of microbial growth by microbroth dilution assay; assay type: functional
# Summary of the method: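 Broth microdilution susceptibility test against P. aeruginosa ATCC 27853. Tetracycline at 50 μg/mL served as the positive-control antibiotic. Growth inhibition was read in broth, with MIC values reported.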
# [2] = test system: Escherichia coli; assay: Antimicrobial activity against Escherichia coli ATCC 25922 assessed as inhibition of microbial growth by microbroth dilution assay; assay type: functional
# Summary of the method: (§1)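 Broth microdilution susceptibility test against the listed ATCC bacterial strain. Tetracycline at 10 μg/mL served as the positive-control antibiotic. Growth inhibition was read in broth, with MIC values reported.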
# [3] = test system: Staphylococcus aureus; assay: Antimicrobial activity against methicillin-resistant Staphylococcus aureus ATCC 43300 assessed as inhibition of microbial growth by microbroth dilution assay; assay type: functional
# Summary of the method: (§2)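 Broth microdilution susceptibility test; the read-out is MIC. The reference antibiotic was tetracycline at 10 μg/mL for MRSA ATCC 43300 and penicillin G at 10 μg/mL for E. faecalis ATCC 51299.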
# [4] = test system: Candida albicans; assay: Antimicrobial activity against Candida albicans ATCC 10231 assessed as inhibition of microbial growth by microbroth dilution assay; assay type: functional
# Summary of the method: (§3)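 Antifungal broth microdilution test against the yeast strain (C. albicans ATCC 10231 or C. neoformans ATCC 66031). Amphotericin B at 2 μg/mL served as the control antifungal. MIC values were taken from the broth panel.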
# [5] = test system: Acinetobacter baumannii; assay: Antimicrobial activity against Acinetobacter baumannii ATCC 19606 assessed as inhibition of microbial growth by microbroth dilution assay; assay type: functional; summary of the method: as §1
# [6] = test system: Bacillus subtilis; assay: Antimicrobial activity against Bacillus subtilis ATCC 6633 assessed as inhibition of microbial growth by microbroth dilution assay; assay type: functional; summary of the method: as §1
# [7] = test system: Klebsiella pneumoniae; assay: Antimicrobial activity against Klebsiella pneumoniae ATCC 13883 assessed as inhibition of microbial growth by microbroth dilution assay; assay type: functional; summary of the method: as §1
# [8] = test system: Enterococcus faecalis; assay: Antimicrobial activity against vancomycin-resistant Enterococcus faecalis ATCC 51299 assessed as inhibition of microbial growth by microbroth dilution assay; assay type: functional; summary of the method: as §2
# [9] = test system: Cryptococcus neoformans; assay: Antimicrobial activity against Cryptococcus neoformans ATCC 66031 assessed as inhibition of microbial growth by microbroth dilution assay; assay type: functional; summary of the method: as §3
# [10] = test system: Plasmodium falciparum; assay: Antiplasmodial activity against Plasmodium falciparum NF54 assessed as inhibition of microbial growth at 10 ug/ml by [3H]hypoxanthine incorporation assay; assay type: functional, organism-based
# Summary of the method: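 In vitro screen against the drug-sensitive P. falciparum NF54 strain using a modified [3H]hypoxanthine incorporation assay. Chloroquine and artesunate were run as positive controls.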
SMILES,MIC [1] [µg/mL],MIC [2] [µg/mL],MIC [3] [µg/mL],MIC [4] [µg/mL],MIC [5] [µg/mL],MIC [6] [µg/mL],MIC [7] [µg/mL],MIC [8] [µg/mL],MIC [9] [µg/mL],growth inhibition (GI) [10],growth inhibition (GI) [1],growth inhibition (GI) [2],growth inhibition (GI) [3],growth inhibition (GI) [5],growth inhibition (GI) [6],growth inhibition (GI) [7],growth inhibition (GI) [8]
CCCCCCC[C@@H]1Cc2c(C)c(O)cc(O)c2CO1,> 100,> 100,> 100,> 100,> 100,> 100,> 100,> 100,> 100,–,–,–,–,–,–,–,–
CCCCCCC[C@@H]1Cc2c(C)c(O)c(C(=O)O)c(O)c2CO1,–,–,–,> 100,–,–,–,–,35,inactive,–,–,–,–,–,–,–
Cc1c(O)cc(O)c2c1C[C@@H](CCCCCCCO)OC2=O,> 100,> 100,> 100,> 100,> 100,> 100,> 100,> 100,> 100,–,–,–,–,–,–,–,–
C[C@@H]1[C@H](O)[C@@H](C)/C=C/C=C/C=C/C=C/C=C/C=C/C=C/[C@H](O[C@@H]2O[C@H](C)[C@@H](O)[C@H](N)[C@@H]2O)C[C@@H]2O[C@](O)(C[C@@H](O)C[C@@H](O)[C@H](O)CC[C@@H](O)C[C@@H](O)CC(=O)O[C@H]1C)C[C@H](O)[C@H]2C(=O)O [AMPHOTERICIN B],–,–,–,0.2,–,–,–,–,0.2,–,–,–,–,–,–,–,–
CCCCCCC[C@@H]1Cc2c(C)c(O)cc(O)c2C(=O)O1,–,–,–,> 100,–,–,–,–,40,inactive,–,–,–,–,–,–,–
Cc1c(O)cc(O)c2c1C[C@@H](CCCCCC(C)O)OC2=O (some centres not stated),> 100,> 100,> 100,> 100,> 100,> 100,> 100,> 100,> 100,–,–,–,–,–,–,–,–
Cc1c(O)cc(O)c2c1C[C@@H](CCCCCCC(=O)O)OC2=O,> 100,> 100,> 100,> 100,> 100,> 100,> 100,> 100,> 100,–,–,–,–,–,–,–,–
O=C1CC[C@H](O)c2cccc(O)c21,–,–,–,40,–,–,–,–,30,–,inactive,inactive,inactive,inactive,inactive,inactive,inactive
O=C(O)CCCCCC[C@@H]1Cc2cc(O)cc(O)c2C(=O)O1,> 100,> 100,> 100,> 100,> 100,> 100,> 100,> 100,> 100,–,–,–,–,–,–,–,–
CC(=O)CCCCC[C@@H]1Cc2c(C)c(O)cc(O)c2C(=O)O1,> 100,> 100,> 100,> 100,> 100,> 100,> 100,> 100,> 100,inactive,–,–,–,–,–,–,–
